Reference: publication PMC12518644 (Scientific Reports, 2025)

Test system: MDA-MB-231 BC cell line
Assay: MTT cytotoxicity assay on MDA-MB-231 breast cancer cells
Format: cell-based
Settings: Homo sapiens, MDA-MB-231, 48 h, read-out: IC50 Values, MDA-MB-231, MTT, 48 h
Outline: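 Cells grown in DMEM with 10% FBS and 1% antibiotics (100 U/ml penicillin), seeded at 1.0 × 10^4 cells/well, and incubated 24 h at 37 °C under 5% CO2. Medium then replaced with test compound at 6.5, 12.5, 25 or 50 µM for 48 h. MTT (5 mg/mL solution) added for 4 h, formazan dissolved in DMSO, and absorbance read at 570 nm. IC50 derived from dose-response.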

Q: How did the IC50 turn out when `Cc1ccc(S(=O)(=O)n2cc(/C=N/NC(=O)c3cccc4ccccc34)c3ccccc32)cc1` [Compound 5p, (E )-N’ -[(1-Tosyl-1 H -indol-3-yl)methylene]−1-naphthohydrazide] was run?
A: Its IC50 is 18.1 ± 0.2 µM.
